Where a SMILES comes first, the peptide text is derived from it.
Legend:
Arf GAP2 [1] = molecular target: T1, Arf GAP2 (Homo sapiens, UniProt Q8N6H7); experiment: Cargo peptide titration in coatomer-dependent GAP assay; type: biochemical; conditions: for effect of peptide on Arf GAP2 activity: LUVs PI4P 0.03 μm, 3 min 30 °C
Outline: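 Arf GAP2 [1–521]-His6 (E. coli, refolded from inclusion bodies) at 11.4 nM, with 124 nM rat-liver coatomer. Substrate was 0.6 μM [α32P]GTP•myrArf1 on PI4P LUVs extruded through 0.03 μm pores. p23, p24 or p25 cytoplasmic-tail peptides (p25 also palmitoyl- or WRM-extended) were titrated in. Reactions ran 3 min at 30 °C. Palmitoyl-peptide data were fit to one-site binding with offset; duplicate experiments.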

Arf GAP2 [2] = experiment: Effect of p25 on Arf GAP2 with and without coatomer; type: biochemical; conditions: 3 min 30°C
Outline: (§1)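 GAP enzyme was Arf GAP2 [1–521]-His6 or His10-[325–724]ASAP1. Mixtures held 0.6 μM [α32P]GTP•Arf1 on PI4P LUVs extruded through 0.03 μm pores, with or without 124 nM coatomer and 25 μM p25 peptide. Fraction of GTP hydrolysed in 3 min at 30 °C was measured.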

Arf GAP2 [3] = molecular target: T1, Arf GAP2; experiment: Saturation kinetics, tryptophan fluorescence based assay; type: biochemical; conditions: 25 μM peptide, 124 nM coatomer, LUVs 0.03 μm
Outline: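 myrArf1•GTP was titrated into reactions with 114 nM Arf GAP2 [1–521]-His6, 124 nM coatomer and PI4P LUVs (0.03 μm pores), with or without 25 μM p25 peptide. GTP→GDP conversion was followed by tryptophan fluorescence. Readings were corrected for time-dependent fluorescence change of Arf GAP2 ± coatomer. Initial rates were fit to Michaelis-Menten and Hill equations; kcat came from Vmax.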

Arf GAP2 [4] = molecular target: T1, Arf GAP2; experiment: Time dependence; type: biochemical
Arf GAP2 [5] = molecular target: T1, Arf GAP2; experiment: Coatomer titration in Arf GAP2 GAP assay; type: biochemical
Outline: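 Coatomer was titrated into reactions with 11.4 nM Arf GAP2 [1–521]-His6, 0.6 μM [α32P]GTP•myrArf1 and 25 μM p25 peptide. LUVs contained PI4P and were extruded through 1.0 or 0.03 μm pores. Reactions ran 3 min at 30 °C. Read-out was hydrolysis of Arf1-bound GTP.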

Arf GAP2 [6] = molecular target: T1, Arf GAP2; experiment: Saturation kinetics following [α^32P]GTP hydrolysis; type: biochemical; conditions: 25 μM peptide, 124 nM coatomer, LUVs 0.03 μm
Outline: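 Saturation kinetics used [α32P]GTP•Arf1, titrated into reactions with 10 nM Arf GAP2 [1–521]-His6 and 124 nM coatomer, with or without 25 μM p25 peptide. LUVs contained PI4P and were extruded through 0.03 μm pores. Reactions stopped after 3 min at 30 °C. Data were fit to Michaelis-Menten and Hill equations, with kcat calculated from Vmax; three experiments.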

ASAP1 = experiment: Effect of coatomer and p25 on ASAP1 GAP activity; type: biochemical; conditions: 1 nM ASAP1, 3 min 30°C
Outline: as §1

Arf GAP1 = experiment: Effect of p25 on Arf GAP1 with and without coatomer; type: biochemical; conditions: 25 μM p25, 28 nM Arf GAP1, 124 nM coatomer, 3 min 30°C
Protein binding to LUVs = conditions: 1 μM Arf GAP2; 5 min, 30°C; Coomassie Blue; not shown
Outline: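 Sucrose-loaded LUVs (1 mM total lipid), extruded through 0.03 or 1 μm pores, were incubated with purified Arf GAP2 (1 μM) for 5 min at 30 °C. Vesicles were pelleted at 100,000 × g for 15 min at 4 °C. Bound protein was resolved by SDS-PAGE and stained with Coomassie Blue.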

Arf GAP2 [7] = molecular target: T1, Arf GAP2; conditions: tryptophan fluorescence assay; ref [33]; cited from earlier work
[8] = test system: [α^32P]GTP•Arf1 (myrArf1); experiment: GAP assay: Arf GAP titration, hydrolysis of [α^32P]GTP bound to myrArf1; type: biochemical, Human; conditions: for C50 (amount of Arf GAP needed for 50% of maximum observed hydrolysis) / Maximum GTP Hydrolysis: 0.6 μM [α^32P]GTP•Arf1, 3 min, 30 °C, mean ± SD, three experiments
coatomer = conditions: ref [18]; cited from earlier work
Arf GAP2 [9] = molecular target: T1, Arf GAP2; type: biochemical; conditions: for effect of phosphoinositide on Arf GAP2 activity: without coatomer
[10] = 11.4 nM Arf GAP2, 124 nM coatomer
[11] = LUVs 2.5% PI4P, 0.03 μm pores, 124 nM coatomer and 25 μM p25 where indicated
[12] = LUVs 2.5% PI4P, 1.0 μm pores, 124 nM coatomer and 25 μM p25 where indicated
[13] = LUVs 2.5% PIP2, 0.03 μm pores, 124 nM coatomer where indicated
[14] = LUVs 2.5% PIP2, 1.0 μm pores, 124 nM coatomer where indicated

T1 sequence (Q8N6H7 whole entry): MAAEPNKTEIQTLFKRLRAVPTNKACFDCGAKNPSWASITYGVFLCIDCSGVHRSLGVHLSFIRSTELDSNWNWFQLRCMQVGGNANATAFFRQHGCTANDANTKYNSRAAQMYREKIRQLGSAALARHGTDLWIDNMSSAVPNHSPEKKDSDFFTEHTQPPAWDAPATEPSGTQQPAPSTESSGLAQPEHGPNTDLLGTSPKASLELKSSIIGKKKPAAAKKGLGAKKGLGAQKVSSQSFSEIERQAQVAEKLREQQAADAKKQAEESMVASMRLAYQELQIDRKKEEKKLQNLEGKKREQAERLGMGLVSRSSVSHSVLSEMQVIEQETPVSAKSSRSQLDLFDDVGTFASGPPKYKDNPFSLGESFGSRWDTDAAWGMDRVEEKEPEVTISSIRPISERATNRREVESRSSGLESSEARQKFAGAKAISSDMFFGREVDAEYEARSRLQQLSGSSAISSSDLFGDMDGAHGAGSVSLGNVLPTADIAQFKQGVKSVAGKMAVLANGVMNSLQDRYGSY

## CSCC[C@H](NC(=O)[C@H](CCCNC(=N)N)NC(=O)[C@@H](N)Cc1c[nH]c2ccccc12)C(=O)N[C@@H](CCCNC(=N)N)C(=O)N[C@@H](Cc1c[nH]cn1)C(=O)N[C@@H](CC(C)C)C(=O)N[C@@H](CCCCN)C(=O)N[C@@H](CO)C(=O)N[C@@H](Cc1ccccc1)C(=O)N[C@@H](Cc1ccccc1)C(=O)N[C@@H](CCC(=O)O)C(=O)N[C@@H](C)C(=O)N[C@@H](CCCCN)C(=O)N[C@@H](CCCCN)C(=O)N[C@@H](CC(C)C)C(=O)N[C@H](C(=O)O)C(C)C (H-WRMRHLKSFFEAKKLV-OH)
Arf GAP2 [1]; [10]
  effect of peptide on Arf GAP2 activity: stimulated activity

## CC[C@H](C)[C@H](NC(=O)[C@H](CC(C)C)NC(=O)[C@H](CCCCN)NC(=O)[C@H](CCCCN)NC(=O)[C@H](C)NC(=O)[C@H](CCCCN)NC(=O)[C@H](Cc1ccccc1)NC(=O)[C@H](Cc1ccccc1)NC(=O)[C@H](CCCNC(=N)N)NC(=O)[C@H](CCCNC(=N)N)NC(=O)[C@H](CC(C)C)NC(=O)[C@@H](N)Cc1ccc(O)cc1)C(=O)N[C@@H](CCC(=O)O)C(=O)O [p23] (H-YLRRFFKAKKLIE-OH; N-terminus and C-terminus assumed)
Arf GAP2 [1]; [10]
  effect of peptide on Arf GAP2 activity: stimulated GAP activity

## CC(C)C[C@H](NC(=O)[C@H](Cc1c[nH]cn1)NC(=O)[C@@H](N)CCCNC(=N)N)C(=O)N[C@@H](CCCCN)C(=O)N[C@@H](CO)C(=O)N[C@@H](Cc1ccccc1)C(=O)N[C@@H](Cc1ccccc1)C(=O)N[C@@H](CCC(=O)O)C(=O)N[C@@H](C)C(=O)N[C@@H](CCCCN)C(=O)N[C@@H](CCCCN)C(=O)N[C@@H](CC(C)C)C(=O)N[C@H](C(=O)O)C(C)C [p25] (H-RHLKSFFEAKKLV-OH; N-terminus and C-terminus assumed)
Arf GAP2 [2]; 25 μM p25, 11.4 nM Arf GAP2, 124 nM coatomer
  effect of p25 on Arf GAP2 with coatomer: increased the activity in the samples containing both Arf GAP2 and coatomer
Arf GAP2 [2]; 25 μM p25, 11.4 nM Arf GAP2, no coatomer
  Arf GAP2 activity without coatomer: No activity was detected in the absence of coatomer
Arf GAP2 [2]; 25 μM p25, 3.4 μM Arf GAP2, no coatomer
  effect of p25 on Arf GAP2 without coatomer: had no effect
Arf GAP2 [1]
  EC50: 500 ± 200 nM
Arf GAP2 [1]; [10]
  effect of peptide on Arf GAP2 activity: stimulated GAP activity
Arf GAP2 [1]; concentrations greater than, 11.4 nM Arf GAP2, 124 nM coatomer
  peptide concentration above which the effect decreased: 25 to 50 µM
Arf GAP2 [3]
  effect of p25 on kcat: increased the kcat of the reaction
Arf GAP2 [4]; 25 μM p25 with coatomer
  effect of p25 on time dependence of hydrolysis: accelerated hydrolysis
Arf GAP2 [5]; 25 μM p25, 11.4 nM Arf GAP2, 0.03 and 1.0 μm LUVs
  effect of p25 on coatomer dependence of Arf GAP2 activity: increased the extent of hydrolysis
Arf GAP2 [5]; 25 μM p25 peptide, smaller LUVs, 11.4 nM Arf GAP2, 3 min, 30 °C
  coatomer concentration at peak activity, with p25: 100 nM
Arf GAP2 [5]; smaller LUVs, 25 μM p25, 11.4 nM Arf GAP2
  coatomer concentration below which p25 effect was greatest: less than 250 nM
Arf GAP2 [6]
  effect of p25 on kcat: increased the kcat of the reaction
ASAP1; 25 μM p25, 124 nM coatomer
  effect of p25 on ASAP1 with coatomer: coatomer-dependent inhibition was increased by p25
ASAP1; 25 μM p25, no coatomer
  effect of p25 on ASAP1 without coatomer: no effect in the absence of coatomer
Arf GAP1
  effect of p25 on Arf GAP1: stimulated by p25 when coatomer was present

## Arf GAP2: [1–521] Arf GAP2 His6 expressed in E. coli and purified from inclusion bodies
Arf GAP2 [4]; 3.4 μM Arf GAP2, 0.6 μM myrArf1•GTP, no coatomer
  first order rate constant, effect of vesicle size: three-fold greater on the smaller vesicles than on the larger vesicles
Arf GAP2 [4]; 3.4 μM Arf GAP2, no coatomer, kcat of Arf GAP1 from ref 22
  rate constant relative to kcat of Arf GAP1: less than 1/100
Protein binding to LUVs
  effect of vesicle size on Arf GAP2 binding to LUVs: did not detect an effect of vesicle size
Arf GAP2 [7]
  effect of coatomer and curvature on Arf GAP2: stimulated by coatomer but was not affected by curvature
[8]; 3.4 μM Arf GAP2, no coatomer, footnote 1
  extent of hydrolysis at highest Arf GAP2 concentration: 25% – 40
[8]; [11]
  C50 (amount of Arf GAP needed for 50% of maximum observed hydrolysis): > 500 nM
  Maximum GTP Hydrolysis: 15 ± 1%
[8]; [12]
  C50 (amount of Arf GAP needed for 50% of maximum observed hydrolysis): > 500 nM
  Maximum GTP Hydrolysis: 6.2 ± 1.2%
[8]; [13]
  C50 (amount of Arf GAP needed for 50% of maximum observed hydrolysis): > 500 nM
  Maximum GTP Hydrolysis: 37 ± 5.2%
[8]; [14]
  C50 (amount of Arf GAP needed for 50% of maximum observed hydrolysis): > 500 nM
  Maximum GTP Hydrolysis: 25 ± 2.0%
[8]; no coatomer
  GAP activity compared to purified Arf GAP1: little activity compared to purified Arf GAP1
coatomer
  binding to coatomer relative to Arf GAP1: bind coatomer more tightly than does Arf GAP1

## phosphatidylinositol 4,5-bisphosphate [PIP2]
Arf GAP2 [9]
  effect of phosphoinositide on Arf GAP2 activity: affected the extent of hydrolysis but not the C50

## phosphatidylinositol 4-phosphate [PI4P]
Arf GAP2 [9]; 124 nM coatomer present
  reduction of C50 by PI4P: 2 fold
Arf GAP2 [9]
  effect of phosphoinositide on Arf GAP2 activity: had no effect by itself

B1: Arf GAP3: Arf GAP that functions with the coat protein coatomer (protein, UniProt Q9NP61 1-516, looked up)
ADP-ribosylation factor …: MGDPSKQDILTIFKRLRSVPTNKVCFDCGAKNPSWASITYGVFLCIDCSGSHRSLGVHLSFIRSTELDSNWSWFQLRCMQVGGNASASSFFHQHGCSTNDTNAKYNSRAAQLYREKIKSLASQATRKHGTDLWLDSCVVPPLSPPPKEEDFFASHVSPEVSDTAWASAIAEPSSLTSRPVETTLENNEGGQEQGPSVEGLNVPTKATLEVSSIIKKKPNQAKKGLGAKKGSLGAQKLANTCFNEIEKQAQAADKMKEQEDLAKVVSKEESIVSSLRLAYKDLEIQMKKDEKMNISGKKNVDSDRLGMGFGNCRSVISHSVTSDMQTIEQESPIMAKPRKKYNDDSDDSYFTSSSSYFDEPVELRSSSFSSWDDSSDSYWKKETSKDTETVLKTTGYSDRPTARRKPDYEPVENTDEAQKKFGNVKAISSDMYFGRQSQADYETRARLERLSASSSISSADLFEEPRKQPAGNYSLSSVLPNAPDMAQFKQGVRSVAGKLSVFANGVVTSIQDRYGS
coatomer
  binding to coatomer relative to Arf GAP1: bind coatomer more tightly than does Arf GAP1

Source: article PMC2692659 (Cellular signalling, 2009)
